Results: ChEMBL document CHEMBL5107946, “SF5- and SCF3-substituted tetrahydroquinoline compounds as potent bactericidal agents against multidrug-resistant persister Gram-positive bacteria” (RSC Med Chem, 2021)
Values after ≈ are worked out from the molar mass of the structure shown. Active and inactive are the calls of the source.

Legend:
Enterococcus faecium [1] = assay: Antibacterial activity against vancomycin-resistant Enterococcus faecium ATCC 700221 assessed as bacterial growth inhibition incubated for 18 to 20 hrs by CLSI based broth microdilution assay
Enterococcus faecalis [2] = assay: Antibacterial activity against vancomycin-resistant Enterococcus faecalis ATCC 51575 assessed as bacterial growth inhibition incubated for 18 to 20 hrs by CLSI based broth microdilution assay; type: functional; conditions: time 18-20 hrs
Method in brief: (§1)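 CLSI broth microdilution; compounds and control antibiotics made up at 10 mg mL−1 in DMSO (stock), serially diluted 1:2 across the plate. Inoculum adjusted to 0.5 McFarland, then diluted 1:100 into wells. Plates incubated static at 37 °C for 18–20 h before MIC read.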

Staphylococcus aureus [3] = assay: Antibacterial activity against Staphylococcus aureus ATCC 25923 assessed as bacterial growth inhibition incubated for 18 to 20 hrs by CLSI based broth microdilution assay; type: functional; conditions: time 18-20 hrs
Method in brief: as §1

Listeria monocytogenes = assay: Antibacterial activity against Listeria monocytogenes ATCC 19115 assessed as bacterial growth inhibition incubated for 18 to 20 hrs by CLSI based broth microdilution assay; type: functional; conditions: time 18-20 hrs
Method in brief: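 MIC by CLSI broth microdilution. Compounds were made as 10 mg mL−1 DMSO stocks and serially diluted 1:2. Inoculum was set to 0.5 McFarland and diluted 1:100 into the wells. Plates were incubated static at 37 °C for 18–20 h before reading the MIC.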

Enterococcus faecalis [4] = assay: Antibacterial activity against Enterococcus faecalis ATCC 29212 assessed as bacterial growth inhibition incubated for 18 to 20 hrs by CLSI based broth microdilution assay; type: functional; conditions: time 18-20 hrs
Method in brief: as §1

Staphylococcus aureus [5] = assay: Antibacterial activity against Staphylococcus aureus ATCC 25923 assessed as bacterial growth inhibition at 16 ug/ml incubated for 18 to 20 hrs by CLSI based broth microdilution assay; type: functional, organism-based; conditions: dose 16.0 µg/ml, time 18-20 hrs
Method in brief: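 Single-concentration screen at 16 μg mL−1 final. Overnight TSB culture was diluted 1:1000 in cation-adjusted MHB and grown to early exponential phase. 1 mL of culture was added to compound in glass tubes and incubated overnight at 37 °C. OD600 was read and normalized to the DMSO control after subtracting medium-only OD.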

Staphylococcus aureus [6] = assay: Antibacterial activity against methicillin-resistant Staphylococcus aureus USA300 assessed as bacterial growth inhibition incubated for 18 to 20 hrs by CLSI based broth microdilution assay; type: functional; conditions: time 18-20 hrs
Method in brief: as §1

Staphylococcus aureus [7] = assay: Antibacterial activity against methicillin-resistant Staphylococcus aureus ATCC 33592 assessed as bacterial growth inhibition incubated for 18 to 20 hrs by CLSI based broth microdilution assay; type: functional; conditions: time 18-20 hrs
Method in brief: as §1

Staphylococcus aureus [8] = assay: Antibacterial activity against methicillin-resistant Staphylococcus aureus USA300 assessed as fold increase in MIC incubated for 30 days by resistance development based broth microdilution assay; type: functional; conditions: time 30 day
Method in brief: (§2)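 Multi-step resistance selection over 30 days. MIC determined first. Each day, 5 μL from the turbid well just below the MIC was diluted 1:1000 in CA-MHB and used as inoculum for the next broth microdilution MIC. Resistance defined as a rise of more than four-fold over the starting MIC.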

Staphylococcus aureus [9] = assay: Antibacterial activity against methicillin-resistant Staphylococcus aureus ATCC 33592 assessed as fold increase in MIC incubated for 30 days by resistance development based broth microdilution assay; type: functional; conditions: time 30 day
Method in brief: as §2

Staphylococcus aureus [10] = assay: Antibacterial activity against methicillin-resistant Staphylococcus aureus ST239 (ARLG 1665) assessed as bacterial growth inhibition incubated for 18 to 20 hrs by CLSI based broth microdilution assay; type: functional; conditions: time 18-20 hrs
Method in brief: as §1

Staphylococcus aureus [11] = assay: Antibacterial activity against methicillin-resistant Staphylococcus aureus ST239 (ARLG 1663) assessed as bacterial growth inhibition incubated for 18 to 20 hrs by CLSI based broth microdilution assay; type: functional; conditions: time 18-20 hrs
Method in brief: as §1

Staphylococcus aureus [12] = assay: Antibacterial activity against methicillin-resistant Staphylococcus aureus ST239 (ARLG 1644) assessed as bacterial growth inhibition incubated for 18 to 20 hrs by CLSI based broth microdilution assay; type: functional; conditions: time 18-20 hrs
Method in brief: as §1

Staphylococcus aureus [13] = assay: Antibacterial activity against methicillin-resistant Staphylococcus aureus ST1312 (ARLG 1649) assessed as bacterial growth inhibition incubated for 18 to 20 hrs by CLSI based broth microdilution assay; type: functional; conditions: time 18-20 hrs
Method in brief: as §1

Cell membrane [14] = assay: Induction of cell membrane permeability in Staphylococcus aureus ATCC 25923 at 4 ug/ml by DiOC2 dye based flow cytometry assay; conditions: dose 4.0 µg/ml
Method in brief: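 Flow cytometry on S. aureus ATCC 25923 grown in TSB to exponential phase (OD600 0.2–0.3), then treated. Cells were washed twice in PBS and resuspended in buffer. To-PRO 3 iodide (red) and DiOC2 (green) were added and samples analysed immediately. The red/green ratio was used as the permeabilization readout, with bithionol 4 μg mL−1 as positive control.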

Cell membrane [15] = assay: Induction of cell membrane disruption in persister Staphylococcus aureus ATCC 25923 at 32 ug/ml incubated for 6 hrs by scanning electron microscopy; conditions: dose 32.0 µg/ml
Enterococcus faecium [16] = assay: Bactericidal activity against vancomycin-resistant Enterococcus faecium ATCC 700221 assessed as reduction in colony forming unit incubated for 20 hrs; conditions: ATCC 700221, 20 h
Enterococcus faecalis [17] = assay: Bactericidal activity against Enterococcus faecalis ATCC 29212 assessed as reduction in colony forming unit incubated for 20 hrs; type: functional
Method in brief: (§3)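 Follows the broth microdilution MIC plate. 4 μL taken from each well without growth, spotted in duplicate on tryptic soy agar and incubated static at 37 °C for 20 h. MBC taken as the concentration giving 99.9% reduction in CFU.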

Staphylococcus aureus [18] = assay: Bactericidal activity against Staphylococcus aureus ATCC 25923 assessed as reduction in colony forming unit incubated for 20 hrs; type: functional
Method in brief: as §3

Staphylococcus aureus [19] = assay: Bactericidal activity against methicillin-resistant Staphylococcus aureus ATCC 33592 assessed as reduction in colony forming unit incubated for 20 hrs; type: functional
Method in brief: as §3

Enterococcus faecalis [20] = assay: Bactericidal activity against vancomycin-resistant Enterococcus faecalis ATCC 51575 assessed as reduction in colony forming unit incubated for 20 hrs; type: functional
Method in brief: as §3

Staphylococcus aureus [21] = assay: Bactericidal activity against methicillin-resistant Staphylococcus aureus USA300 assessed as reduction in colony forming unit incubated for 20 hrs; type: functional
Method in brief: as §3

| Compound | MIC (Enterococcus faecium [1]) [µg/mL] | MIC (Enterococcus faecalis [2]) [µg/mL] | MIC (Staphylococcus aureus [3]) [µg/mL] | MIC (Listeria monocytogenes) [µg/mL] | MIC (Enterococcus faecalis [4]) [µg/mL] | Activity (Staphylococcus aureus [5]) | further results |
| --- | --- | --- | --- | --- | --- | --- | --- |
| O=C(O)c1ccc([C@@H]2Nc3ccc(S(F)(F)(F)(F)F)cc3[C@H]3[C@@H]4CC[C@@H](C4)[C@H]32)cc1 | 4 (≈ 8.98 µM) | 4 (≈ 8.98 µM) | 4 (≈ 8.98 µM) | 4 (≈ 8.98 µM) | 4 (≈ 8.98 µM) | Active | MIC (Staphylococcus aureus [6]): 16 µg/mL (≈ 35.9 µM); MIC (Staphylococcus aureus [7]): 4 µg/mL (≈ 8.98 µM) |
| FC(F)(F)c1n[nH]cc1-c1nc2ccc(S(F)(F)(F)(F)F)cc2c2c1[C@H]1CC[C@@H]2C1 | 8 (≈ 17.6 µM) | 8 (≈ 17.6 µM) | 4 (≈ 8.78 µM) | 8 (≈ 17.6 µM) | 8 (≈ 17.6 µM) | Active | MIC (Staphylococcus aureus [6]): 8 µg/mL (≈ 17.6 µM); MIC (Staphylococcus aureus [7]): 8 µg/mL (≈ 17.6 µM) |
| FC(F)(F)Oc1ccc2c(c1)[C@H]1[C@@H]3CC[C@@H](C3)[C@H]1[C@H](c1c[nH]nc1C(F)(F)F)N2 | 4 (≈ 9.58 µM) | 8 (≈ 19.2 µM) | 4 (≈ 9.58 µM) | 4 (≈ 9.58 µM) | 8 (≈ 19.2 µM) | Active | MIC (Staphylococcus aureus [6]): 8 µg/mL (≈ 19.2 µM); MIC (Staphylococcus aureus [7]): 4 µg/mL (≈ 9.58 µM) |
| FC(F)(F)Sc1ccc2c(c1)[C@H]1[C@@H]3CC[C@@H](C3)[C@H]1[C@H](c1c[nH]nc1C(F)(F)F)N2 | 4 (≈ 9.23 µM) | 8 (≈ 18.5 µM) | 4 (≈ 9.23 µM) | 4 (≈ 9.23 µM) | 8 (≈ 18.5 µM) | Active | MIC (Staphylococcus aureus [6]): 4 µg/mL (≈ 9.23 µM); MIC (Staphylococcus aureus [7]): 2 µg/mL (≈ 4.61 µM) |
| CC(C)Oc1ccc2c(c1)[C@H]1[C@@H]3CC[C@@H](C3)[C@H]1[C@H](c1c[nH]nc1C(F)(F)F)N2 |  |  |  |  |  | Active |  |
| O=C(O)c1cn(C2CC2)c2cc(N3CCNCC3)c(F)cc2c1=O [CIPROFLOXACIN] |  |  |  |  |  |  | fold change (FC) (Staphylococcus aureus [8]): 16; fold change (FC) (Staphylococcus aureus [9]): 64 |
| FC(F)(F)c1ccc2c(c1)N[C@@H](c1c[nH]nc1C(F)(F)F)[C@@H]1[C@H]3CC[C@H](C3)[C@H]21 | 8 (≈ 19.9 µM) | 8 (≈ 19.9 µM) | 4 (≈ 9.97 µM) | 8 (≈ 19.9 µM) | 8 (≈ 19.9 µM) | Active | MIC (Staphylococcus aureus [6]): 8 µg/mL (≈ 19.9 µM); MIC (Staphylococcus aureus [7]): 8 µg/mL (≈ 19.9 µM) |
| FC(F)Oc1ccc2c(c1)[C@H]1[C@@H]3CC[C@@H](C3)[C@H]1[C@H](c1c[nH]nc1C(F)(F)F)N2 |  |  |  |  |  | Active |  |
| FS(F)(F)(F)(F)c1ccc2c(c1)[C@H]1[C@@H]3CC[C@@H](C3)[C@H]1[C@H](c1c[nH]cn1)N2 |  |  | 8 (≈ 20.4 µM) |  |  | Active |  |
| FS(F)(F)(F)(F)c1ccc2c(c1)[C@H]1[C@@H]3CC[C@@H](C3)[C@H]1[C@H](c1cn[nH]c1)N2 |  |  | 16 (≈ 40.9 µM) |  |  | Active |  |
| C/C(=C\C(=O)OCCCCCCCCC(=O)O)C[C@@H]1OC[C@H](C[C@@H]2O[C@H]2[C@@H](C)[C@H](C)O)[C@@H](O)[C@H]1O [MUPIROCIN] |  |  |  |  |  |  | fold change (FC) (Staphylococcus aureus [9]): >250 |
| Cc1onc(-c2ccccc2)c1C(=O)N[C@@H]1C(=O)N2[C@@H]1SC(C)(C)[C@@H]2C(=O)O [OXACILLIN] |  |  |  |  |  |  | MIC (Staphylococcus aureus [10]): 512 µg/mL (≈ 1280 µM); MIC (Staphylococcus aureus [11]): 256 µg/mL (≈ 638 µM); MIC (Staphylococcus aureus [12]): 512 µg/mL (≈ 1280 µM); MIC (Staphylococcus aureus [13]): 256 µg/mL (≈ 638 µM) |
| FC(F)(F)c1n[nH]cc1[C@@H]1Nc2ccccc2[C@H]2[C@@H]3CC[C@@H](C3)[C@H]21 |  |  |  |  |  | Active |  |
| Oc1c(Cl)cc(Cl)cc1Sc1cc(Cl)cc(Cl)c1O |  |  |  |  |  |  | Activity (Cell membrane [14]): Active; Activity (Cell membrane [15]): Active |
| CN[C@H](CC(C)C)C(=O)N[C@H]1C(=O)N[C@@H](CC(N)=O)C(=O)N[C@H]2C(=O)N[C@H]3C(=O)N[C@H](C(=O)N[C@H](C(=O)O)c4cc(O)cc(O)c4-c4cc3ccc4O)[C@H](O)c3ccc(c(Cl)c3)Oc3cc2cc(c3O[C@@H]2O[C@H](CO)[C@@H](O)[C@H](O)[C@H]2O[C@H]2C[C@](C)(N)[C@H](O)[C@H](C)O2)Oc2ccc(cc2Cl)[C@H]1O [VANCOMYCIN] | > 128 | > 128 |  | 1 (≈ 0.69 µM) | 2 (≈ 1.38 µM) |  | MBC (Enterococcus faecium [16]): > 128 µg/mL; MBC (Enterococcus faecalis [17]): 2 µg/mL (≈ 1.38 µM); MBC (Staphylococcus aureus [18]): 2 µg/mL (≈ 1.38 µM); MBC (Staphylococcus aureus [19]): 2 µg/mL (≈ 1.38 µM); MBC (Enterococcus faecalis [20]): > 128 µg/mL; MBC (Staphylococcus aureus [21]): 2 µg/mL (≈ 1.38 µM) |
| Fc1ccc2c(c1)[C@H]1[C@@H]3CC[C@@H](C3)[C@H]1[C@H](c1c[nH]nc1C(F)(F)F)N2 |  |  |  |  |  | Active |  |
| CC(=O)NC[C@H]1CN(c2ccc(N3CCOCC3)c(F)c2)C(=O)O1 [LINEZOLID] |  |  |  | 2 (≈ 5.93 µM) |  |  | MBC (Enterococcus faecium [16]): > 128 µg/mL; MBC (Enterococcus faecalis [17]): 64 µg/mL (≈ 190 µM); MBC (Staphylococcus aureus [18]): 64 µg/mL (≈ 190 µM); MBC (Staphylococcus aureus [19]): 64 µg/mL (≈ 190 µM); MBC (Enterococcus faecalis [20]): > 128 µg/mL; MBC (Staphylococcus aureus [21]): 64 µg/mL (≈ 190 µM) |
